Source: ChEMBL document CHEMBL3612019, “Revisiting 1,3,4-Oxadiazol-2-ones: Utilization in the Development of ABHD6 Inhibitors” (Bioorg Med Chem, 2015)
The source made the active and inactive calls. No cut-off for these calls is given here.

What was measured:
[1] = target: T1, Monoacylglycerol lipase ABHD6 (Homo sapiens) (UniProt Q9BV23); experiment: Reversible inhibition of human ABHD6 expressed in HEK293 cells at 1 uM pre-incubated for 10 mins before 2-AG substrate addition followed by rapid 40 fold compound dilution measured after 10 to 90 mins by HPLC method; type: cell-based
T1 sequence (whole entry): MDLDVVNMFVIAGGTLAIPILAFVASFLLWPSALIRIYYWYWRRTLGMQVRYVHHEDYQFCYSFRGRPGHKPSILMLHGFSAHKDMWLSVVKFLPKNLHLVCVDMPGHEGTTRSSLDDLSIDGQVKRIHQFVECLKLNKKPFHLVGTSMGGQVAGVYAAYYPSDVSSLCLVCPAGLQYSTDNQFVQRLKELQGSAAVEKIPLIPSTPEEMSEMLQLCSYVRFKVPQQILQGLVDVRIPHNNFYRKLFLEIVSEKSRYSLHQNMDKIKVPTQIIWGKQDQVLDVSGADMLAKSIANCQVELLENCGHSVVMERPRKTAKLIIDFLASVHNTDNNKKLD

[2] = target: T2, Lysophosphatidylserine lipase ABHD12 (Homo sapiens) (UniProt Q8N2K0); experiment: Inhibition of human ABHD12 expressed in HEK293 cells assessed as remaining enzyme activity at 1 uM pre-incubated for 10 mins before 2-AG substrate addition by HPLC method; type: cell-based
T2 sequence (whole entry): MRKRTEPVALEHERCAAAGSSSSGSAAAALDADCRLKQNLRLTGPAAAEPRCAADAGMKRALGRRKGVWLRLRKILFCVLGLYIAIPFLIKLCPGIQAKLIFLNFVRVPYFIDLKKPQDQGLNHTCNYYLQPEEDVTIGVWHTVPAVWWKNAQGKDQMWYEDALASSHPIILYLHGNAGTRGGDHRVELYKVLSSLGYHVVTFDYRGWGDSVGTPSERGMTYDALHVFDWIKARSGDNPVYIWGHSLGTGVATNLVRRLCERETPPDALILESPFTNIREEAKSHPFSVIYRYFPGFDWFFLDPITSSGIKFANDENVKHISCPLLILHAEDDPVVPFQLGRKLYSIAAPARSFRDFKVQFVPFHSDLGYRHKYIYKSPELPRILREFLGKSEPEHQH

[3] = target: T3, Fatty-acid amide hydrolase 1 (Homo sapiens) (UniProt O00519); experiment: Inhibition of human FAAH expressed in COS7 cell membranes at 10 uM pre-incubated for 10 mins before [3H]-AEA substrate addition by liquid scintillation counting; details: COS-7
T3 sequence (whole entry): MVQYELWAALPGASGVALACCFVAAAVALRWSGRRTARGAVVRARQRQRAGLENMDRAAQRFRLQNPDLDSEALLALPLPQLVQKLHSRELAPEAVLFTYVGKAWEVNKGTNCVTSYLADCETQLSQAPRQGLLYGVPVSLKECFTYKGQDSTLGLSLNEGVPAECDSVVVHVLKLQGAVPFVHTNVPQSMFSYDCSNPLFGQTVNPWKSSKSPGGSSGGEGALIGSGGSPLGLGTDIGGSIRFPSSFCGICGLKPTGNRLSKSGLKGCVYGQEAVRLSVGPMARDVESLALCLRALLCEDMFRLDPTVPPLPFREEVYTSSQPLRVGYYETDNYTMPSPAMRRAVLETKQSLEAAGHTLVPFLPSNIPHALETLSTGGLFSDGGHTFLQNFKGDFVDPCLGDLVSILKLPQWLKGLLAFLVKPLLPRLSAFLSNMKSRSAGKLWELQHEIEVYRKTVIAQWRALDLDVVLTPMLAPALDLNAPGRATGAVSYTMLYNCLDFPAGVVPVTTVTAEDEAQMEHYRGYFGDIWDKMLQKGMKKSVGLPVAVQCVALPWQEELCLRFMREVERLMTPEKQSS

[4] = target: T1, Monoacylglycerol lipase ABHD6 (Homo sapiens); experiment: Inhibition of human ABHD6 expressed in HEK293 cells assessed as remaining enzyme activity by measuring reduction in glycerol production from 1-AG hydrolysis at 1 uM pre-incubated for 30 mins before 1-AG substrate addition and measured 90 mins post substrate addition by fluorescence method; values are per cent of control
[5] = target: T4, Monoglyceride lipase (Homo sapiens) (UniProt Q99685); experiment: Inhibition of human MAGL expressed in HEK293 cells at 10 uM pre-incubated for 10 mins before 2-AG substrate addition by HPLC method; type: cell-based
T4 sequence (whole entry): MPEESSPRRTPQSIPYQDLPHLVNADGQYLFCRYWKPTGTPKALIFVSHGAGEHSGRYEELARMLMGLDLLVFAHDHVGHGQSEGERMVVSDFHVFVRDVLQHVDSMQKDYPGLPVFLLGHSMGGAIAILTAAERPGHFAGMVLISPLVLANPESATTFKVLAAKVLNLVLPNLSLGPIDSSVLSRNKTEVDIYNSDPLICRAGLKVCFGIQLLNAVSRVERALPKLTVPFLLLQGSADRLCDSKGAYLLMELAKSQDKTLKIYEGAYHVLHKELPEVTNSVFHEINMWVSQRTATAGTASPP
Procedure, shortened: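 Lysates of hMAGL-overexpressing HEK293 cells in 50 mM Tris–HCl pH 7.4 with 1 mM EDTA. After a 10 min preincubation with inhibitor or DMSO, 2-AG was added (final 50 µM) and incubated 10 min at 37 °C. The reaction was stopped and samples centrifuged. Arachidonic acid formation and 2-AG depletion were measured by HPLC. Replicates as for the FAAH assay.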

inhibition [1] | inhibition [2] | inhibition [3] | residual activity [4] [%] | inhibition [5] [%] | SMILES
Active | – | – | – | – | CCCCCCCCCCC[C@@H](C[C@@H]1OC(=O)[C@H]1CCCCCC)OC(=O)[C@H](CC(C)C)NC=O
– | inactive | inactive | 63 | 30 | CCOc1nn(Cc2cccc([N+](=O)[O-])c2)c(=O)o1
